Results published in PMC10928850 (RSC Advances, 2024).
Values after ≈ are worked out from the molar mass of the structure shown. Values belong to the compound of their own block, whether it stands above or below them.

Columns and labels:
[1] = Total antioxidant capacity; conditions: mean ± SE, three replicates
[2] = Iron reducing power; conditions: mean ± SE, three replicates
Outline: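 Reducing power was measured by the Oyaizu method and expressed in μg mL−1, with ascorbic acid as the standard.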

[3] = DPPH radical scavenging activity; conditions: mean ± SE, three replicates
[4] = ABTS radical scavenging assay; conditions: at equal concentrations; mean ± SE, three replicates
[5] = test system: β-glucosidase; experiment: β-Glucosidase enzyme inhibition; format: biochemical; conditions: mean ± SE, three replicates; for β-Glucosidase Inhibition (%): at the same concentration
[6] = biological target: acetylcholinesterase (AChE) (Homo sapiens, UniProt P22303); experiment: Acetylcholinesterase inhibition, Ellman's method; format: biochemical; conditions: for AChE Inhibition (%): at the same concentration, mean ± SE, three replicates
Sequence of acetylcholinesterase (AChE) (P22303 32-614, species assumed): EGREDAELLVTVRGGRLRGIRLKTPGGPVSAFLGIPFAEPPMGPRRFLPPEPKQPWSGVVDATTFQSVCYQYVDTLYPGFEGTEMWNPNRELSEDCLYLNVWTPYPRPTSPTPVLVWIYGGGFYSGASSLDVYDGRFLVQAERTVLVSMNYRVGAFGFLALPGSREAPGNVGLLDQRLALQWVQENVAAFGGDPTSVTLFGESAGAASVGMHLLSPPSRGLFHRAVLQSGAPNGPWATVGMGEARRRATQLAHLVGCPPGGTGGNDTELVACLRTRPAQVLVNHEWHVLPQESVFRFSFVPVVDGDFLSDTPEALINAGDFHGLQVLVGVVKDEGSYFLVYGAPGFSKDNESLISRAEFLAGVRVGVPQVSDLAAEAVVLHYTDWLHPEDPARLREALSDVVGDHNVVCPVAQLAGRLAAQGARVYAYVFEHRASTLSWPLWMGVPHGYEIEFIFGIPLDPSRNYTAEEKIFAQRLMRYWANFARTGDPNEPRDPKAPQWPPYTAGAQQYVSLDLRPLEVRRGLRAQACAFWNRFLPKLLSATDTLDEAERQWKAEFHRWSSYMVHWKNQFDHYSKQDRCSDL

[7] = test system: bovine serum albumin (BSA); experiment: Anti-arthritic: inhibition of protein denaturation; conditions: inhibitory effect, at the same concentration; mean ± SE, three replicates
[8] = test system: proteinase (trypsin); experiment: Anti-arthritic: proteinase inhibitory activity; format: biochemical; conditions: at the same concentration; mean ± SE, three replicates
[9] = test system: human lung (A549) cancer cell line; experiment: MTT cytotoxicity, lung cancer A549; format: cell-based; conditions: A549, 48 h, read-out: IC50 Lung cancer (A549)
Outline: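 Human lung A549 cells, run alongside Caco-2 colon cancer and normal WI-38 lung cells, were exposed to test compound. Viability was read by MTT, with optical density at 590. IC50 and percentage growth inhibition were computed with IC50 calculation software.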

[10] = test system: human colon (Caco-2) cancer cell line; experiment: MTT cytotoxicity, colon cancer Caco-2; format: cell-based; conditions: for IC50: Homo sapiens, Caco-2, 48 h, read-out: IC50 Colon cancer (Caco-2); for Therapeutic index (TI) Colon cancer (Caco-2): IC50 on the normal cells (WI-38)/IC50 on the cancer cells (Caco-2)
[11] = test system: normal lung (WI-38) cell line; experiment: MTT cytotoxicity, normal lung WI-38; format: cell-based; conditions: Homo sapiens, WI-38, 48 h, read-out: IC50 Normal lung (WI-38)
[12] = biological target: T1, α-amylase (Sus scrofa, UniProt P00690); experiment: α-Amylase enzyme inhibition; format: biochemical; conditions: at the same concentration; mean ± SE, three replicates
T1 sequence (P00690 16-511): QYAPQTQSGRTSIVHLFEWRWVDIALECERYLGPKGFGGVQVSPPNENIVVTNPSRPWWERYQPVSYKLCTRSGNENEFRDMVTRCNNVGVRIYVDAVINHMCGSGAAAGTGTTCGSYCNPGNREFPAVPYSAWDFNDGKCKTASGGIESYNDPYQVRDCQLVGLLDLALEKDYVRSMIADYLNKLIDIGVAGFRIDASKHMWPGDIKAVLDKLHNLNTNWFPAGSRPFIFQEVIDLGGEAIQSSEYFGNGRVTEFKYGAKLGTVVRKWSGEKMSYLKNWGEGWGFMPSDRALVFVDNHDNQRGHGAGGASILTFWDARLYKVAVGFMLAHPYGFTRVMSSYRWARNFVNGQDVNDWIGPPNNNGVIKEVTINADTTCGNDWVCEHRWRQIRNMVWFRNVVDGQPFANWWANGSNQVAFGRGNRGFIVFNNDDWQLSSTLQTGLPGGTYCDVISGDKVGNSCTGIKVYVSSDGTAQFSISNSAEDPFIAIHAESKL

[13] = biological target: α-glucosidase (Saccharomyces cerevisiae, UniProt P53341); experiment: α-Glucosidase enzyme inhibition; format: biochemical; conditions: at the same concentration; mean ± SE, three replicates
Sequence of α-glucosidase (P53341 whole entry): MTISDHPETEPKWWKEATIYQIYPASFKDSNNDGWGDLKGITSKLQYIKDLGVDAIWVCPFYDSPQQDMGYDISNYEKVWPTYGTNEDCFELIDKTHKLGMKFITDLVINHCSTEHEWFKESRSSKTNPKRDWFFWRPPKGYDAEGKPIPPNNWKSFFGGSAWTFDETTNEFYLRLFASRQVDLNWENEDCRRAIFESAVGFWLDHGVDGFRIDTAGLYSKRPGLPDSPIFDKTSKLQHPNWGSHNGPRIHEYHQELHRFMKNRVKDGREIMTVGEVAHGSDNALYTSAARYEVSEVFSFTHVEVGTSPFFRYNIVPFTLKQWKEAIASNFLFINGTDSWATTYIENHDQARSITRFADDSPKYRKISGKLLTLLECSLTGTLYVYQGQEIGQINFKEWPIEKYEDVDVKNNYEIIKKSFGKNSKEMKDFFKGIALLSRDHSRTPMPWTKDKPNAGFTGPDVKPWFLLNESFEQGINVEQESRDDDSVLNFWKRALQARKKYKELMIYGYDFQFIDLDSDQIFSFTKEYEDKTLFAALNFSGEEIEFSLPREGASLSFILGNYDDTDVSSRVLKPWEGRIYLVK

[14] = test system: α-glucosidase enzyme; experiment: Electrophoretic α-glucosidase pattern; format: biochemical; conditions: enzyme treated at concentration equivalent to IC50

Structure (SMILES): COc1ccc(Nc2nn3c(-c4ccccc4)ccnc3c2C(=O)Nc2ccc(Cl)cc2)cc1 [12b]
Antioxidant activity TAC [1]: 31.27 ± 0.07 mg gallic acid per g
Antioxidant activity IRP [2]: 17.97 ± 0.04 µg/mL
Scavenging activity DPPH IC50 [3]: 18.33 ± 0.04 µg/mL
Scavenging activity ABTS (%) [4]: 28.23 ± 0.06%
β-Glucosidase Inhibition (%) [5]: 9.66 ± 0.02%
β-Glucosidase IC50 [5]: 5180 ± 10 µg/mL
IC50 [6]: 6.7 mM
AChE Inhibition (%) [6]: 16.00 ± 0.04%
Anti-arthritic activity: Proteinase denaturation (%) [7]: 17.55 ± 0.04%
Anti-arthritic activity: Inhibition of proteinase (%) [8]: 16.25 ± 0.04%
IC50 [9]: 40.5 µg/mL (≈ 86.3 µM)
IC50 [10]: 29.8 µg/mL (≈ 63.3 µM)
Therapeutic index (TI) Colon cancer (Caco-2) [10]: 10.24
IC50 [11]: 305 µg/mL (≈ 649 µM)

Structure (SMILES): COc1ccc(Nc2nn3c(-c4ccccc4)ccnc3c2C(=O)Nc2ccccc2)cc1 [12a]
Antioxidant activity TAC [1]: 30.58 ± 0.07 mg gallic acid per g
Antioxidant activity IRP [2]: 17.29 ± 0.04 µg/mL
Scavenging activity DPPH IC50 [3]: 19.63 ± 0.04 µg/mL
Scavenging activity ABTS (%) [4]: 25.28 ± 0.06%
β-Glucosidase Inhibition (%) [5]: 7.67 ± 0.01%
β-Glucosidase IC50 [5]: 6470 ± 10 µg/mL
IC50 [6]: 7.67 mM
AChE Inhibition (%) [6]: 14.92 ± 0.02%
Anti-arthritic activity: Proteinase denaturation (%) [7]: 16.24 ± 0.04%
Anti-arthritic activity: Inhibition of proteinase (%) [8]: 14.91 ± 0.03%
IC50 [9]: 47.8 µg/mL (≈ 110 µM)
IC50 [10]: 38.1 µg/mL (≈ 87.6 µM)
Therapeutic index (TI) Colon cancer (Caco-2) [10]: 3.5
IC50 [11]: 134 µg/mL (≈ 308 µM)

Scavenging activity DPPH IC50 [3]: 4.05 ± 0.01 µg/mL
Structure (SMILES): O=C1O[C@H]([C@@H](O)CO)C(O)=C1O [Ascorbic acid, reference compound]
Scavenging activity ABTS (%) [4]: 39.09 ± 0.09%

Anti-arthritic activity: Inhibition of proteinase (%) [8]: 41.88 ± 0.09%
Structure (SMILES): O=C(O)Cc1ccccc1Nc1c(Cl)cccc1Cl [Diclofenac sodium, reference compound]

Structure (SMILES): C[C@H]1O[C@H](O[C@H]2[C@H](O)[C@@H](O)[C@@H](O[C@H]3[C@H](O)[C@@H](O)C(O)O[C@@H]3CO)O[C@@H]2CO)[C@H](O)[C@@H](O)[C@@H]1N[C@H]1C=C(CO)[C@@H](O)[C@H](O)[C@H]1O (stereo partly shown) [Acarbose]
α-Amylase Inhibition (%) [12]: 65.95 ± 0.01%
α-Glucosidase Inhibition (%) [13]: 55.45 ± 0.01%
β-Glucosidase Inhibition (%) [5]: 47.70 ± 0.01%
β-Glucosidase IC50 [5]: 1070 ± 10 µg/mL
α-glucosidase band (45 KDa) Qty (Band Quantity) [14]: completely decreasing the protein band

Structure (SMILES): COc1cccc2c1C(=O)c1c(O)c3c(c(O)c1C2=O)C[C@@](O)(C(=O)CO)C[C@@H]3O[C@H]1C[C@H](N)[C@H](O)[C@H](C)O1 [Doxorubicin, reference compound]
IC50 [9]: 31.3 µg/mL (≈ 57.6 µM)
IC50 [10]: 28.4 µg/mL (≈ 52.3 µM)
Therapeutic index (TI) Colon cancer (Caco-2) [10]: 2.67
IC50 [11]: 76 µg/mL (≈ 140 µM)
